Laboratory results published in ChEMBL document CHEMBL1124291, “New actinomycin D analogues as superior chemotherapeutic agents against primary and advanced colon tumors and colon xenografts in nude mice” (J Med Chem, 1988).

Tests used:
Rattus norvegicus [1] = species on record: Rattus norvegicus; assay: DNA-cleaving ability expressed as % of closed circular pBR322 DNA cleaved […] conc 50 uM; assay type: functional
Summary of the method: (§1)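 pBR322 DNA (200 μM nucleotides) in 10 mM Tris·HCl pH 7.8 and 50 mM NaCl, with 4 mM Na₂S₂O₄ and 100 μM FeCl₂. Incubated with drug for 1 h at 20 °C, kept air-saturated. Supercoiled and open-circular forms were separated by agarose gel electrophoresis, stained with ethidium bromide and quantitated by densitometry. % cleaved was calculated from the open- and closed-circular amounts.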

Rattus norvegicus [2] = species on record: Rattus norvegicus; assay: DNA-cleaving ability expressed as % of closed circular pBR322 DNA cleaved at 100 uM conc 100 uM; assay type: functional; summary of the method: as §1
P388 (Mus musculus) [3] = assay: Percent of the tissue bound conjugates isolated from incubation mixture containing tumor cell homogenate(T)
Rattus norvegicus [4] = species on record: Rattus norvegicus; assay: Percent of the protein conjugates isolated from incubation mixture containing tumor cell homogenate(T); assay type: functional
Summary of the method: (§2)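 Tritiated analogues were incubated with two systems. (T) sonicated P388 cell homogenates, 37 °C for 16 h. (M) liver microsomes from phenobarbital-induced rats, 6 h with an NADPH-generating system (glucose-6-phosphate dehydrogenase plus glucose 6-phosphate). Metabolites and water-soluble conjugates were isolated, separated by HPLC and expressed as percentages.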

Rattus norvegicus [5] = species on record: Rattus norvegicus; assay: The formation of adrenochrome from epinephrine in the presence of SOD(super oxide dismutase); + denotes ' Inhibited'; assay type: functional
Summary of the method: (§3)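 Drug-stimulated superoxide generation with rat liver microsomal enzymes and NADPH as cofactor. NADPH oxidation was read at 340 nm. Adrenochrome formed from epinephrine was read at 480 nm, with or without superoxide dismutase. % stimulation = [(drug-stimulated rate − basal rate)/basal rate] × 100. Values are mean ± standard error of triplicate analyses.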

Rattus norvegicus [6] = species on record: Rattus norvegicus; assay: Percent of the unidentified metabolites isolated from incubation mixture containing rat micro somes; assay type: functional; summary of the method: as §2
[7] = DNA-cleaving ability expressed as % of closed circular pBR322 DNA cleaved at 10 uM conc 10 uM
Rattus norvegicus [8] = species on record: Rattus norvegicus; assay: Percent of the uncoverted isolated from incubation mixture containing trat microsomes,; assay type: functional; summary of the method: as §2
B16 [9] = assay: In vivo antitumor activity against B16 melanoma cells at a optimal dose measured as %ILS (%increase life span); assay type: functional, Mus musculus
Summary of the method: (§4)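 BDF1 mice in groups of nine were implanted ip on day 0 with 0.2 mL of 1:5 (w/v) B16 melanoma brei; drugs were given ip. Survival is reported as median survival time in days with range, and as %ILS, with survivors counted on day 65 out of total injected.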

HT-29 [10] = assay: 50% inhibition of incorporationf precursor [3H]thymidine into DNA HT-29 cell lines; assay type: functional, cell-based; settings: Homo sapiens, HT-29, 2 h
Summary of the method: (§5)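 HT-29 colon carcinoma monolayers, 10^4 cells per well, five wells per concentration. Drug exposure lasted 2 h, with [³H]thymidine and [2-¹⁴C]uridine (0.5 μCi each) added for the last hour. Cells were washed, trypsinized, counted and precipitated onto glass-fiber filters with 10% TCA. Acid-precipitable radioactivity was measured. IC50 is the concentration inhibiting 50% of incorporation; data are averages of replicate experiments.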

P388 [11] = assay: Antitumor activity in P388/S(AMD sensitive) in male BDF1 mice measured as optimal dose at dose 0.3-1.8 mg/kg
MC-38 [12] = assay: Activity against advanced carcinoma C38 tumor in CDF1 mice at dose 1.20 mg/kg measured as % inhibition of tumor; assay type: functional; settings: Mus musculus
MC-38 [13] = assay: Activity against advanced carcinoma C38 tumor in CDF1 Mice at dose 0.60 mg/kg measured as % inhibition of tumor; assay type: functional; settings: Mus musculus
P388 [14] = assay: 50% inhibition of incorporation of precursor [3H]thymidine into DNA P388 cell lines; assay type: functional, cell-based; settings: Mus musculus, P388, 2 h
Rattus norvegicus [15] = species on record: Rattus norvegicus; assay: Percent of the tissue bound conjugates isolated from incubation mixture containing rat microsomes; assay type: functional; summary of the method: as §2
HT-29 [16] = assay: 50% inhibition of incorporationf precursor [3H]thymidine into RNA HT-29 cell lines; assay type: functional, cell-based; settings: Homo sapiens, HT-29, 2 h; in the assay text read “[14C]uridine” for “[3H]thymidine”; summary of the method: as §5
MC-38 [17] = assay: Number of toxic deaths/number of mice in a group of non tumored mice treated in parallel with the tumor-bearing mice and observed for 100 days at a dose of 0.60 mg/ kg; value given as 0/9; assay type: functional, Mus musculus
Summary of the method: (§6)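 Non-tumored CDF1 mice were treated in parallel with colon 38 tumor-bearing mice: iv injections on days 1, 5 and 9, groups of nine. Deaths were counted over 100 days of observation and reported as toxic deaths / mice in group.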

MC-38 [18] = assay: Mean survival time of treated / untreated group x100. (number of over 100-day survivors/number of total mice in the group) at a dose 0.30 mg/kg; assay type: functional, Mus musculus; settings: dose 0.3 mg/kg
Summary of the method: (§7)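 CDF1 mice were implanted sc on day 0 with colon 38 adenocarcinoma fragments (70 mg) and given iv drug on days 1, 5 and 9. %T/C = median survival of treated / untreated × 100. Number of mice surviving over 100 days / group total is given in parentheses.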

MC-38 [19] = assay: Number of toxic deaths/number of mice in a group of non tumored mice treated in parallel with the tumor-bearing mice and observed for 100 days at a dose of 0.30 mg/ kg; value given as 0/9; assay type: functional, Mus musculus; summary of the method: as §6
pBR322 plasmid DNA = assay: DNA-cleaving ability expressed as % of closed circular pBR322 DNA cleaved […]
MC-38 [20] = assay: Number of toxic deaths/number of mice in a group of non tumored mice treated in parallel with the tumor-bearing mice and observed for 100 days at a dose of 1.20 mg/ Kg; value given as 4/9; assay type: toxicity; settings: mouse, in vivo, 1.2 mg/kg, 2400 h; summary of the method: as §6
MC-38 [21] = assay: Activity against advanced carcinoma C38 tumor in CDF1 Mice at dose 0.30 mg/kg measured as % inhibition of tumor; assay type: functional; settings: Mus musculus
MC-38 [22] = assay: Mean survival time of treated / untreated group x100. (number of over 100-day survivors/number of total mice in the group) at a dose 1.20 mg/kg; assay type: functional, Mus musculus; settings: dose 1.2 mg/kg; summary of the method: as §7
Rattus norvegicus [23] = species on record: Rattus norvegicus; assay: Stimulation of NADPH oxidation in the presence of rat liver microsomes; assay type: functional; summary of the method: as §3
P388 [24] = assay: 50% inhibition of incorporation precursor [14C]uridine into RNA P388 cell lines; assay type: functional, cell-based; settings: Mus musculus
P388 (Mus musculus) [25] = assay: Percent of the uncoverted isolated from incubation mixture containing tumor cell homogenate(T)
Rattus norvegicus [26] = species on record: Rattus norvegicus; assay: The formation of adrenochrome from epinephrine in the absence of SOD(super oxide dismutase); assay type: functional; summary of the method: as §3
Rattus norvegicus [27] = species on record: Rattus norvegicus; assay: Percent of the SAD glucuronide and/or sulfate isolated from incubation mixture containing tumor cell homogenate(T) after 8.0, 10.5 min.; assay type: functional; summary of the method: as §2
Rattus norvegicus [28] = species on record: Rattus norvegicus; assay: Percent of the protein conjugates isolated from incubation mixture containing rat micro somes; assay type: functional; summary of the method: as §2
P388 (Mus musculus) [29] = assay: Percent of the unidentified metabolites isolated from incubation mixture containing tumor cell homogenate(T)
B16 [30] = assay: In vivo antitumor activity against B16 melanoma cells at dose 300 ug/Kg /inj measured as Mean survival time (MST); assay type: functional, Mus musculus; summary of the method: as §4
MC-38 [31] = assay: Mean survival time of treated / untreated group x100. (number of over 100-day survivors/number of total mice in the group) at a dose 0.60 mg/kg; assay type: functional, Mus musculus; settings: dose 0.6 mg/kg; summary of the method: as §7
P388 [32] = assay: Antitumor activity in P388/ADR (adriamycin resistant), in male BDF1 mice measured as optimal dose

Work on BLEOMYCIN yielded an Activity (Rattus norvegicus [1]) of 75% and an Activity (Rattus norvegicus [2]) of over 85%.
In the case of `Cc1c2oc3c(C)c(O)c(N)c(C(=O)N[C@@H]4C(=O)N[C@H](C(C)C)C(=O)N5CCC[C@H]5C(=O)N(C)CC(=O)N(C)[C@@H](C(C)C)C(=O)O[C@@H]4C)c3nc-2c(C(=O)N[C@@H]2C(=O)N[C@H](C(C)C)C(=O)N3CCC[C@H]3C(=O)N(C)CC(=O)N(C)[C@@H](C(C)C)C(=O)O[C@@H]2C)c(N)c1=O`, the Activity (P388 (Mus musculus) [3]) is reported as 7.5%, the Activity (Rattus norvegicus [4]) is reported as 5.5% and the Adrenochrome formation (Rattus norvegicus [5]) is reported as “Inhibited”. The Activity (Rattus norvegicus [6]) was 15%, the Activity [7] was 35% and the Activity (Rattus norvegicus [8]) was 50%. For the same compound, the ILS (B16 [9]) was 96%, the IC50 (HT-29 [10]) was 70 nM and the optimal dose (P388 [11]) was 0.6 mg/kg. The inhibition in vivo at 1.2 mg/kg (MC-38 [12]) was 99%, the inhibition in vivo at 0.6 mg/kg (MC-38 [13]) was 97% and the IC50 (P388 [14]) was 12 nM. It also gave an Activity (Rattus norvegicus [15]) of 15%, an IC50 (HT-29 [16]) of 55 nM and a Toxic deaths (MC-38 [17]) of 0. The T/C (MC-38 [18]) was 278%, the Toxic deaths (MC-38 [19]) was 0 and the Activity (pBR322 plasmid DNA) was 50%. For the same compound, the Activity (Rattus norvegicus [1]) was 50%, the Toxic deaths (MC-38 [20]) was 4 and the Activity (Rattus norvegicus [2]) was 65%. For the same compound, the inhibition in vivo at 0.3 mg/kg (MC-38 [21]) was 95%, the T/C (MC-38 [22]) was 211% and the NADPH oxidation (nM min-1 (mg of protein)-1) (Rattus norvegicus [23]) was 64.3. The IC50 (P388 [24]) was 15 nM, the Activity (P388 (Mus musculus) [25]) was 30% and the Adrenochrome formation (Rattus norvegicus [26]) was 19.3 nM min-1 (mg of protein)-1. It also gave an Activity (Rattus norvegicus [27]) of 47%, an Activity (Rattus norvegicus [28]) of 20% and an Activity (P388 (Mus musculus) [29]) of 10%. For the same compound, the MST (B16 [30]) was 57, the T/C (MC-38 [31]) was 278% and the optimal dose (P388 [32]) was 1.2 mg/kg.
